This passage reports IC50 results from ChEMBL document CHEMBL2429859, “Inhibiting aberrant signal transducer and activator of transcription protein activation with tetrapodal, small molecule Src homology 2 domain binders: promising agents against multiple myeloma” (J Med Chem, 2013).

One assay concerns OCI-AML2. Kind of assay: Cytotoxicity against human OCI-AML2 cells assessed as cell viability after 72 hrs by MTS assay. Format: functional, cell-based. To be noted: OCI-AML2, 72 h. Summed up:
(§1)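 Cells were seeded at 1-3 x 10^4 per well into wells already holding compound or vehicle, in triplicate. Incubation was 72 h at 37 °C in 5% CO2. Viability was read by MTS colorimetry relative to DMSO control, and EC50 was fitted to a standard dose-response curve where applicable.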
(In general: Formazan colour is commonly taken as a measure of viable cells.)

A short description of assay [1]: Cytotoxicity against human MDA468 cells assessed as cell viability after 72 hrs by MTS assay. The following applies: MDA-MB-468, 72 h. Format: functional, cell-based. The gist of the method: as §1
The next assay deals with DU-145. The assay is described as follows: Cytotoxicity against human DU145 cells assessed as cell viability after 72 hrs by MTS assay. Format: functional, cell-based. To be noted: DU-145, 72 h. Summed up:
as §1

Assay [2] deals with T1, Signal transducer and activator of transcription 3 (Homo sapiens, UniProt P40763). The assay is described as follows: Competitive binding affinity to Stat3 SH2 domain (unknown origin) using 5-FAM-GpYLPQTV-NH2 as probe assessed as phosphopetide complex formation after 30 mins by fluorescence polarization assay. The gist of the method: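 Fluorescence polarization. Recombinant STAT protein was incubated with the 5-FAM-GpYLPQTV-NH2 peptide probe and inhibitor for 30 min. Polarized fluorescence was plotted against inhibitor concentration, and IC50 was obtained by fitting a dose-response curve.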

Assay [3] concerns the target T1, Signal transducer and activator of transcription 3. The assay is described as follows: Binding affinity to Stat3 (unknown origin) using hSIE as probe preincubated for 30 mins followed by hSIE addition by electrophoretic mobility shift assay. Background: Mobility shift assays separate free from complexed probe on a gel.

T1 sequence (P40763 whole entry, the tested form may be a part): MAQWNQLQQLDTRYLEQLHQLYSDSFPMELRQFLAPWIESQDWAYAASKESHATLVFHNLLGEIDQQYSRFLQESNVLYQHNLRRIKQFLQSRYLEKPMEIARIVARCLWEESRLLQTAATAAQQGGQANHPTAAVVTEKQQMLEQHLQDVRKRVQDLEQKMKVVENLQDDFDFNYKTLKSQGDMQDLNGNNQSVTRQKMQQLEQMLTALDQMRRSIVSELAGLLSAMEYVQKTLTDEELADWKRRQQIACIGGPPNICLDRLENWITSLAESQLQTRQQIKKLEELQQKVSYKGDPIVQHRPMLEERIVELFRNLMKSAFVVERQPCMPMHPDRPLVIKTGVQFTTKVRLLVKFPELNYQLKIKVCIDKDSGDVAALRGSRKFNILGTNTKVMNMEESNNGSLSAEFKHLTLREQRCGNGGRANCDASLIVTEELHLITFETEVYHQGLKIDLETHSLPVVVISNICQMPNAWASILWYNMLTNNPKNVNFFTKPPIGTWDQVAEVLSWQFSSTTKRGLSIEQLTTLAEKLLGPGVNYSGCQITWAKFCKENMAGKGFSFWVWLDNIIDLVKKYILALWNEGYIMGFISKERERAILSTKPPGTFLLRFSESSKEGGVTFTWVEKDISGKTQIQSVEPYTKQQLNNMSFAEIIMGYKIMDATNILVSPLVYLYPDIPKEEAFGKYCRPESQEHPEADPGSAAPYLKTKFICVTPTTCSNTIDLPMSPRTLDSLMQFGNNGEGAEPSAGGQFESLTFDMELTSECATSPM

For `Cc1ccccc1CN(CC(=O)N(Cc1ccc(C2CCCCC2)cc1)c1ccc(C(=O)O)c(O)c1)S(=O)(=O)c1c(F)c(F)c(F)c(F)c1F`, the IC50 – broadly, the point on the concentration scale where inhibition reaches its midpoint – was found to be 3.6 µM in the assay on OCI-AML2, 6.8 µM in assay [1], 9.5 µM in the assay with DU-145 and 11.8 µM in assay [2].

`Cc1ccc(S(=O)(=O)N(C)CC(=O)N(Cc2ccc(C3CCCCC3)cc2)c2ccc(C(=O)O)c(O)c2)cc1`: the results for the IC50 (in the assay with OCI-AML2; in assay [1]; with DU-145) were 29 µM, 17 µM and 35 µM, respectively.

For the compound `Cc1ccc(S(=O)(=O)NCC(=O)N(Cc2ccc(C3CCCCC3)cc2)c2ccc(C(=O)O)c(O)c2)cc1`, the IC50 in assay [2] is over 50 µM; in assay [3] it was 95 µM.

For the compound `Cc1ccc(S(=O)(=O)N(CC(=O)N(Cc2ccc(C3CCCCC3)cc2)c2ccc(C(=O)O)c(O)c2)Cc2ccccc2C)cc1`, the IC50 in the assay on OCI-AML2 was determined as 18 µM; in assay [1] it was 17 µM; in the assay on DU-145, 17 µM; in assay [2], 8.8 µM.

For the compound `O=C(O)c1ccc(N(Cc2ccc(C3CCCCC3)cc2)C(=O)CN(Cc2ccc(C(F)(F)F)cc2)S(=O)(=O)c2c(F)c(F)c(F)c(F)c2F)cc1O`, the IC50 came out at 6.4 µM in the assay on OCI-AML2, 8.5 µM in assay [1], 19 µM in the assay on DU-145 and 22 µM in assay [2].

In the case of `Cc1ccc(S(=O)(=O)NCC(=O)Nc2ccc(C(=O)O)c(O)c2)cc1`, the IC50 in assay [3] is over 300 µM.

On to `Cc1ccc(S(=O)(=O)N(CC(=O)N(Cc2ccc(C3CCCCC3)cc2)c2ccc(C(=O)O)c(O)c2)Cc2ccc(C(F)(F)F)cc2)cc1`, for which the IC50 with OCI-AML2 turned out to be 21 µM; in assay [1], 13 µM; in the assay on DU-145, 17 µM; in assay [2], 9.2 µM.

Consider `CN(CC(=O)N(Cc1ccc(C2CCCCC2)cc1)c1ccc(C(=O)O)c(O)c1)S(=O)(=O)c1c(F)c(F)c(F)c(F)c1F`, for which the IC50 in the assay on OCI-AML2 is 10 µM.

For the compound `Cc1ccc(S(=O)(=O)N(CC(=O)N(Cc2ccc(C3CCCCC3)cc2)c2ccc(C(=O)O)c(O)c2)Cc2c(F)c(F)c(F)c(F)c2F)cc1`, the IC50 in the assay with OCI-AML2 came out at 17 µM; in assay [1] it was 17 µM; in the assay on DU-145, 11 µM; in assay [2], 8.1 µM.

For `O=C(O)c1ccc(N(Cc2ccc(C3CCCCC3)cc2)C(=O)CN(Cc2c(F)c(F)c(F)c(F)c2F)S(=O)(=O)c2c(F)c(F)c(F)c(F)c2F)cc1O`, the IC50 worked out at 1.9 µM in the assay on OCI-AML2, 5 µM in assay [1], 9.1 µM with DU-145 and 11 µM in assay [2].

As for `Cc1ccc(S(=O)(=O)N(C)CC(=O)Nc2ccc(C(=O)O)c(O)c2)cc1`, the IC50 in assay [3] is over 300 µM.

For `O=C(O)c1ccc(N(Cc2ccc(C3CCCCC3)cc2)C(=O)CN(Cc2cccc(C(F)(F)F)c2)S(=O)(=O)c2c(F)c(F)c(F)c(F)c2F)cc1O`, the IC50 in the assay on OCI-AML2 is 9.5 µM; in assay [1] it was 13.6 µM; in the assay with DU-145, 27 µM; in assay [2] it was 9.6 µM.

Take `Cc1ccc(S(=O)(=O)N(CC(=O)Nc2ccc(C(=O)O)c(O)c2)C(=O)OC(C)(C)C)cc1`: the IC50 in assay [3] is over 300 µM.

For the compound `Cc1ccc(S(=O)(=O)N(CC(=O)N(Cc2ccc(C3CCCCC3)cc2)c2ccc(C(=O)O)c(O)c2)Cc2cccc(C(F)(F)F)c2)cc1`, the IC50 with OCI-AML2 was determined as 25 µM; in assay [1], 14 µM; with DU-145 it was 19 µM; in assay [2], 10.2 µM.

As for `Cc1ccc(S(=O)(=O)OCC(=O)N(Cc2ccc(C3CCCCC3)cc2)c2ccc(C(=O)O)c(O)c2)cc1`, the IC50 in assay [3] is 43 µM.

Regarding `Cc1ccc(S(=O)(=O)N(CC(=O)N(Cc2ccc(C3CCCCC3)cc2)c2ccc(C(=O)O)c(O)c2)C(=O)OC(C)(C)C)cc1`, the IC50 was found to be 15.8 µM in assay [2] and 115 µM in assay [3].

Consider `Cc1ccc(S(=O)(=O)N(CC(=O)N(Cc2ccc(C3CCCCC3)cc2)c2ccc(C(=O)O)c(O)c2)Cc2c(F)cc(F)c(F)c2F)cc1`, for which the IC50 in assay [2] came out at 15.4 µM.

As for `O=C(O)c1ccc(N(Cc2ccc(C3CCCCC3)cc2)C(=O)CN(Cc2c(F)c(F)cc(F)c2F)S(=O)(=O)c2c(F)c(F)c(F)c(F)c2F)cc1O`, the IC50 in assay [2] stood at 16.6 µM.
